Data on six molecules can be found in publication PMC8929370 (Pharmacology Research & Perspectives, 2022).

In assay [1] the target is human CB1 (hCB1) receptor (Homo sapiens, UniProt P21554). The class given is binding. Particulars: for Rank order (affinity): rank of pKi among EG-018 and 13 analogues.
Assay [2] has as its target T1, human CB1 (Homo sapiens, UniProt P21554). The experiment in a line: Inhibition of FSK-stimulated cAMP. Format: cell-based. To be noted: for Emax: HEK293, read-out: E MAX (±SEM), %; for Rank order efficacy: cAMP inhibition efficacy ranking.
For assay [3], the target named is T1, human CB1. The experiment in a line: [35S]GTPγS binding in P2 membranes of HEK293 cells expressing hCB1. Format: biochemical. Particulars: for Rank order efficacy: [35S]-GTPγS efficacy ranking; for Emax: read-out: E MAX (±SEM), %.
The target in assay [4] is T1, human CB1. The experiment in a line: Phospho-ERK AlphaLISA assay in 3HA-hCB1 HEK cells. The class given is cell-based. To be noted: 10 µM alone. The method, boiled down: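 3HA-hCB1 HEK cells were plated at 2.5e4/well on poly-D-lysine-coated plates and serum-starved overnight after ~24 h in serum-free high-glucose DMEM with 1 mg/ml BSA. Drugs were made at 2x, prewarmed and dispensed in a 37°C waterbath, staggered so all stimulations ended together. The time course used 31.6 µM. Cells were lysed on ice and pERK read by AlphaLISA SureFire Ultra, in technical duplicate or quadruplicate.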

The structures appear in SMILES notation.

Sequence of human CB1 (hCB1) receptor (P21554 whole entry): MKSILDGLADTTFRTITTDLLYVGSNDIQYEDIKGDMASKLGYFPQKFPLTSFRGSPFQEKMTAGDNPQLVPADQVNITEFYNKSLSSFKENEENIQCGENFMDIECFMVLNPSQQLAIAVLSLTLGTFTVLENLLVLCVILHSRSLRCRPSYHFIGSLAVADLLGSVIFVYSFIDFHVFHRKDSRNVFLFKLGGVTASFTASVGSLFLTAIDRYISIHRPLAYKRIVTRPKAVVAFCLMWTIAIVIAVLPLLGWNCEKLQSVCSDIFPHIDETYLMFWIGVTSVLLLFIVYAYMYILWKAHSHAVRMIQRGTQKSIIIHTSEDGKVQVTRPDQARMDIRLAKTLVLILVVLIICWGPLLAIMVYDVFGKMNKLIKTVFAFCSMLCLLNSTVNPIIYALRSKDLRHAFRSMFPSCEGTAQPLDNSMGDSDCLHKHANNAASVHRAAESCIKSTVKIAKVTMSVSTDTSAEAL
T1 sequence (P21554 whole entry): as above

With `Cc1ccc(C(=O)c2ccc3c(c2)c2ccccc2n3CCN2CCOCC2)c2ccccc12` [Compound 141, (9-(2-(Morpholin-4-yl)ethyl)-9H-carbazol-3-yl)(4-methylnaphthalen-1-yl)methanone], in assay [1], the Ki is 148 nM and the “Rank order (affinity)” value is listed as 8. Besides, at human CB1 [2], a half-maximal response (EC50) required 83.2 nM, the Emax was 38.7% and the Rank order efficacy turned out to be 7. In addition, on human CB1 [3], the midpoint of the response, the EC50, lay at 355 nM; the Rank order efficacy turned out to be 8; the Emax worked out at 106%.

Regarding `O=C(NN1CCCCC1)c1nn(-c2ccc(Cl)cc2Cl)c2c1CCCc1cc(Cl)ccc1-2` [NESS‐0327, reference compound], at human CB1 [2] (concentration-response, compared to SR141716A), the “inverse agonism in cAMP assay” value is “approximately equivalent inverse agonism to SR141716A”.

In the case of `O=C(c1ccc2c(c1)c1ccccc1n2CCN1CCOCC1)c1ccnc2ccccc12` [Compound 157, (9-(2-(Morpholin-4-yl)ethyl)-9H-carbazol-3-yl)(quinoline-4-yl)methanone], in assay [1], the Ki is 589 nM and the “Rank order (affinity)” value is listed as 13. On human CB1 [2], it took 91.2 nM to reach a half-maximal effect (EC50), the Emax was found to be 13.1% and the Rank order efficacy is on record as 14. Besides, the “right-shift in the potency of the CP55940 response (cAMP)” value at human CB1 [2] (10 µM antagonist, E MAX not reduced) was “approximately 1 log unit”. On human CB1 [3], the EC50 was 257 nM, the Rank order efficacy worked out at 10 and the Emax stood at 88.2%. The “agonist response in pERK by compound alone” value on human CB1 [4] is on record as “not driving an agonist response in pERK”.

Turning to `O=C(c1ccc2c(c1)c1ccccc1n2CCN1CCOCC1)c1cc2ccccc2[nH]1` [Compound 142, (9-(2-(Morpholin-4-yl)ethyl)-9H-carbazol-3-yl)(1H-indol-2-yl)methanone], in assay [1], the “Rank order (affinity)” value is reported as 14. Besides, on human CB1 [2], the EC50 is 1200 nM, the Emax is 31.5% and the Rank order efficacy was determined as 13. For the same molecule, at human CB1 [3], the midpoint of the response, the EC50, lay at 6170 nM; the Rank order efficacy amounted to 6; the Emax turned out to be 123%.

Regarding `O=C(c1ccc2c(c1)c1ccccc1n2CCN1CCOCC1)c1cc2ccccc2o1` [Compound 146, 1-Benzofuran-2-yl(9-(2-(morpholin-4-yl)ethyl)-9H-carbazol-3-yl)methanone], in assay [1], the affinity corresponds to a Ki of 295 nM and the “Rank order (affinity)” value is recorded as 11. In addition, at human CB1 [2], it took 355 nM to reach a half-maximal effect (EC50), the Emax turned out to be 38.5% and the Rank order efficacy is 8.

On to `O=C(c1ccc2c(c1)c1ccccc1n2CCCCCO)c1cccc2ccccc12` [Compound 045], for which, in assay [1], the affinity corresponds to a Ki of 166 nM and the “Rank order (affinity)” value came out at 9. At human CB1 [2], the EC50 is 148 nM, the Emax came out at 34.9% and the Rank order efficacy came to 9. Further, at human CB1 [3], the EC50 was 257 nM, the Rank order efficacy came to 12 and the Emax worked out at 81.9%.
